From ChEMBL document CHEMBL4130397, “Tulongicin, an Antibacterial Tri-Indole Alkaloid from a Deep-Water Topsentia sp. Sponge” (J Nat Prod, 2017)
≈ marks a conversion by molar mass, not a printed value.

How the values were obtained:
Staphylococcus aureus = assay: Antibacterial activity against Staphylococcus aureus ATCC 29213 by CLSI method; format: functional
Method in brief: (§1)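 Broth MIC per CLSI guidelines against ATCC strains; each compound tested in duplicate in at least two independent experiments; top concentration tested 100 μg/mL.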

[1] = tested on: Human immunodeficiency virus 1; assay: Antiviral activity against ENV pseudotyped CXCR4-tropic HIV1 HxB2 infected in human TZM-bl cells after 24 hrs by luciferase reporter gene assay; format: functional, organism-based; settings: Human immunodeficiency virus 1, M:B_HXB2R
HCT-116 = assay: Cytotoxicity against human HCT116 cells; format: cell-based
Escherichia coli = assay: Antibacterial activity against Escherichia coli ATCC 25922 by CLSI method; format: functional; method in brief: as §1
BSC-1 = assay: Cytotoxicity against African green monkey BSC1 cells; format: cell-based; settings: Chlorocebus aethiops
[2] = tested on: Human immunodeficiency virus 1; assay: Antiviral activity against ENV pseudotyped CCR5-tropic HIV1 isolate YU2 infected in human TZM-bl cells after 24 hrs by luciferase reporter gene assay; format: functional, organism-based; settings: Human immunodeficiency virus 1, isolate YU2, TZM-bl

| Compound | MIC (Staphylococcus aureus) [µg/mL] | IC50 [1] [µM] | IC50 (HCT-116) [µM] | MIC (Escherichia coli) [µg/mL] | IC50 (BSC-1) [µM] | IC50 [2] [µM] |
| --- | --- | --- | --- | --- | --- | --- |
| Cc1onc(-c2ccccc2)c1C(=O)N[C@@H]1C(=O)N2[C@@H]1SC(C)(C)[C@@H]2C(=O)O [OXACILLIN] | 0.25 (≈ 0.623 µM) | – | – | – | – | – |
| O=C(C1=NC[C@H](c2c[nH]c3cc(Br)ccc23)N1)c1c[nH]c2cc(Br)ccc12 | 1.1 (≈ 2.26 µM) | 12 | 27 | > 100 | 31 | 9.5 |
| Brc1ccc2c(C(C3=NC[C@H](c4c[nH]c5cc(Br)ccc45)N3)c3c[nH]c4cc(Br)ccc34)c[nH]c2c1 | 1.2 (≈ 1.8 µM) | 2.7 | 10 | > 100 | 46 | 3.9 |
| O[C@H](C1=NC[C@H](c2c[nH]c3cc(Br)ccc23)N1)c1c[nH]c2cc(Br)ccc12 | 3.7 (≈ 7.58 µM) | 4.5 | 16 | 100 (≈ 205 µM) | 93 | 3.5 |
| GENTAMICIN | – | – | – | 1 | – | – |
